# Results taken from ChEMBL document CHEMBL1125245, “Quinolone antibacterials: preparation and activity of bridged bicyclic analogues of the C7-piperazine” (J Med Chem, 1991).
# Experiments:
# [1] = test system: Streptococcus pneumoniae; assay: In vivo protection against gram-positive Streptococcus pneumonia (SV-1) in mouse after oral administration.; format: functional; conditions: read-out: PD50
# [2] = biological target: DNA gyrase (Escherichia coli, UniProt P0AES4+P0AES6); assay: Compound evaluated in vitro for the ability to inhibit gyrase.; format: protein-complex assay; conditions: read-out: I50 (converted)
# Summary of the method: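 DNA gyrase isolated from Escherichia coli H560 cells; inhibition given as I50.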
# [3] = test system: Escherichia coli; assay: In vivo protection against gram-negative Escherichia coli vogel in mouse after subcutaneous administration; conditions: sc, read-out: PD50
# [4] = Compound evaluated in vitro against five gram-positive bacterial strains and geometric means of the minimum inhibitory concentrations (MIC) reported.; format: functional; set-up: unit not given here
# Summary of the method: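 Geometric mean MIC across five Gram-positive strains, taken as antilog of the averaged log MIC values.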
# [5] = test system: Streptococcus pneumoniae; assay: In vivo protection against gram-positive Streptococcus pneumonia (SV-1) in mouse after subcutaneous administration; format: functional; conditions: sc, read-out: PD50
# [6] = Compound evaluated in vitro against five gram-negative bacterial strains and geometric means of the minimum inhibitory concentrations (MIC) reported.; format: functional; set-up: unit not given here
# Summary of the method: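 Geometric mean MIC across five Gram-negative strains (E. coli H560, E. coli Vogel, Enterobacter cloacae MA 2646, Klebsiella pneumoniae MGH-2, Proteus rettgeri M1771). Mean taken as antilog of the averaged log MIC values.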
# [7] = test system: Escherichia coli; assay: In vivo protection against gram-negative Escherichia coli vogel in mouse after oral administration.; conditions: read-out: PD50
smiles,measurement,setting,value
O=C(O)c1cn(C2CC2)c2c(F)c(N3CCN4CCC3C4)c(F)cc2c1=O (configuration not stated),ED50,[1],32 mg/kg
same,IC50,[2],7.73 µM
same,ED50,[3],0.2 mg/kg
same,MIC,[4],0.15
same,ED50,[5],11 mg/kg
same,MIC,[6],0.04
same,ED50,[7],0.5 mg/kg
